Screening results as filed in PubChem BioAssay.
KCNK9 inh: blocks the human KCNK9 two-pore domain potassium channel | Q9NPC2 | HEK293 KCNK9, FluxOR thallium flux fluorescence; active compounds read low | B-score at 10 µM | actives 1.2% (n = 310,000) | AID 488922;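 active = ratio B-score over 3 SD below the library mean, with starting fluorescence within 5 SD of its mean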;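 note: negative B-score means less thallium flux so channel inhibition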
KCNQ1 block: human KCNQ1 channel inhibition; CHO-K1 KCNQ1, FluxOR thallium flux fluorescence; active compounds read high; P51787; actives 1.3% (n = 310,000); AID 2642; B-score at 10 µM;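 active = compounds whose thallium flux B-score, printed positive for inhibition, exceeds three library SD while starting fluorescence stays within three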;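 note: channel opened by potassium depolarization with thallium stimulus after 20 min compound exposure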
hERG protect: hERG (human) protection from proarrhythmic block. actives 0.51% (n = 310,000). CHO-hERG, FluxOR thallium flux, dofetilide IC70 present. Q12809. activation (rescue from dofetilide block), less the hit threshold, % at 10 µM;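 active = activation above the mean of controls blocked by dofetilide plus 5 SD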;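 note: thallium influx through hERG after potassium depolarization seen as dye fluorescence rise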
KCNK3 inh: human KCNK3 channel inhibition, primary screen | CHO-KCNK3 thallium flux, FluxOR fluorescence; active compounds read low | B-score at 10 µM | actives 0.84% (n = 340,000);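 active = B-score under library mean minus 4 SD, starting fluorescence ratio at most library mean plus 5 SD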;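 note: more negative B-score means stronger inhibition of thallium flux through KCNK3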
Kir21 block: Kir2.1 (mouse) channel inhibition; P35561; HEK293-Kir2.1, FluxOR thallium flux fluorescence; active compounds read low; B-score at 10 µM; actives 0.85% (n = 310,000); AID 1672;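 active = fluorescence ratio B-score at or below minus 3 SD of library scores, with starting-brightness B-score within 2 SD, cut at about -4.2 in these data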;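 note: channel flux triggered by added potassium and thallium sulfate stimulus; B-score of peak minus minimum fluorescence over baseline after thallium stimulus; more negative B-score means stronger Kir2.1 block with less thallium influx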
Target sequence (P35561 whole entry, looked up): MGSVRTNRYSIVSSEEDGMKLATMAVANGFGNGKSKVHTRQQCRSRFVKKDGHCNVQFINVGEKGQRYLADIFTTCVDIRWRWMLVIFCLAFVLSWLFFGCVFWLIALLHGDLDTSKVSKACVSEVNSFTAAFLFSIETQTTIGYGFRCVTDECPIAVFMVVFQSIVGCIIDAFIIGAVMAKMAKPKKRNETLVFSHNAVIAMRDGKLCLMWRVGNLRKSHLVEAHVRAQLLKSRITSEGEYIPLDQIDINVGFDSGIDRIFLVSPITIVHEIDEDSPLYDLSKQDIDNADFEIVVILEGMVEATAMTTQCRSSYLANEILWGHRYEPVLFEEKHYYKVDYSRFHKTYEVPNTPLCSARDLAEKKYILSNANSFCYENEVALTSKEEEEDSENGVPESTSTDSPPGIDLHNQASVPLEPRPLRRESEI
KCNQ1 pot: potentiates or activates the human KCNQ1 potassium channel. CHO-K1 KCNQ1, thallium flux FluxOR fluorescence; active compounds read high. actives 0.35% (n = 310,000). B-score at 10 µM;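 active = fluorescence ratio B-score, a plate-corrected score, at least three library SD, with initial intensity B-score within 5 SD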
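Assay system: stable KCNQ1 CHO-K1 line; medium: assay buffer, equal DMSO in all wells; timing: 90 min dye loading and 20 min compound exposure, both at room temperature; technique: kinetic FluxOR thallium fluorescence, 10-s 1-Hz baseline, 110-s post-stimulus read; read-out basis: B score of baseline-normalized fluorescence ratio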
KCNQ1 block val: reconfirmed blocker of the human KCNQ1 potassium channel; shares compounds with KCNQ1 block; KCNQ1 cell line, FluxOR thallium flux fluorescence; inhibition, % at 10 µM; actives 93% (n = 1,600); AID 588353;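 active = primary screen active, with duplicate mean exceeding buffer control mean plus 3 SD of buffer wells, cut at about 28% in these data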;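 note: 0% = buffer control ratio and 100% = XE991 inhibitor control ratio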
CHO Tl flux: KCNQ1 inhibitor counter-screen hit in parental CHO cells; shares compounds with KCNQ1 block; parental CHO-K1, FluxOR thallium flux fluorescence ratio; active compounds read low; zero means no signal rise above baseline; fluorescence ratio (Tl flux) at 10 µM; actives 21% (n = 1,600);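 active = mean of duplicate thallium-flux fluorescence ratios in parental host cells more than 5 SD below the buffer control mean, cut at about 0.38 in these data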;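 note: ratio is peak minus minimum fluorescence divided by baseline fluorescence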
KCNQ1 ephys val: confirmation of human KCNQ1 potassium channel inhibitors by electrophysiology. shares compounds with KCNQ1 block. KCNQ1-CHO cells, automated patch clamp current. calls only at 10 µM. actives 20% (n = 490);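 active = KCNQ1 current drop exceeding 3 SD of negative control wells, seen in both duplicate runs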;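 note: steady state current during a 2 s step from -80 to +40 mV; negative values mean current inhibition and positive values mean potentiation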
KCNQ2 spec: KCNQ1 inhibitor that also blocks rat KCNQ2 channel; shares compounds with KCNQ1 block; KCNQ2 cells, FluxOR thallium flux fluorescence; inhibition, % at 10 µM; actives 71% (n = 1,600);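 active = mean percent inhibition of the KCNQ2 thallium signal more than 5 SD above the buffer-only control wells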;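 note: KCNQ2 expressed in CHO cells; 0% = buffer control wells and 100% = XE-991 inhibitor control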
KCNQ1 KCNE1 spec: selectivity of KCNQ1 inhibitors: inhibition of human KCNQ1/KCNE1 channel. shares compounds with KCNQ1 block. KCNQ1/KCNE1 cells, FluxOR thallium flux fluorescence. inhibition, % at 10 µM. actives 77% (n = 1,600);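 active = mean percent inhibition of duplicate wells above the buffer-only control mean plus 3 SD of those controls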;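 note: 0% = buffer only wells and 100% = XE-991 inhibitor control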
Starred values were filed as active, the others as inactive. Compounds with a hit are over-represented: about 3.7% of the library has one in this group of screens.

Screening Clc1ccc(Cl)c2sc(N3CCOCC3)nc12 returned KCNK9 inh inactive, KCNQ1 block 8*, hERG protect 0, KCNK3 inh inactive, Kir21 block 1.4, KCNQ1 pot inactive, KCNQ1 block val 26*, CHO Tl flux 0.47, KCNQ2 spec inactive and KCNQ1 KCNE1 spec inactive.
For O=C(CNC(=O)c1ccc(OC(F)F)cc1)Nc1cccc(S(=O)(=O)N2CCCC2)c1 the results were KCNK9 inh inactive, KCNQ1 block inactive, hERG protect -14, KCNK3 inh inactive, Kir21 block 1.3 and KCNQ1 pot inactive.
C/C(N)=C(/C#N)C(=O)COC(=O)c1ccccc1O was read as KCNK9 inh inactive, KCNQ1 block inactive, hERG protect -7, KCNK3 inh inactive, Kir21 block -1.8 and KCNQ1 pot inactive.
`COc1ccc(-c2csc3nc(C)nc(N4CCCCC4)c23)cc1OC` gave KCNK9 inh inactive, KCNQ1 block 6*, hERG protect -10, KCNK3 inh inactive, Kir21 block -0.02, KCNQ1 pot inactive, KCNQ1 block val 54*, CHO Tl flux 0.42, KCNQ2 spec 100%* and KCNQ1 KCNE1 spec 87%*.
Screening CCN(CC)C(=O)c1cn(CCC#N)nc1-c1ccc2ccccc2c1 returned KCNK9 inh inactive, KCNQ1 block inactive, hERG protect -2, KCNK3 inh inactive, Kir21 block 0 and KCNQ1 pot inactive.
Screening Nc1ccc(-c2c3ccc(=O)cc-3oc3cc(O)ccc23)cc1C(=O)O returned KCNK9 inh inactive, KCNQ1 block 24*, hERG protect -52, KCNK3 inh inactive, Kir21 block -17, KCNQ1 pot inactive, KCNQ1 block val active, CHO Tl flux 0.0075*, KCNQ2 spec inactive and KCNQ1 KCNE1 spec inactive.
`CC(C)C(NC(=O)c1ccccc1)C(=O)OCn1nnc2ccccc2c1=O` (stereo not drawn) gave KCNK3 inh inactive.
Cc1ccccc1OCCCCn1cnc2ccccc21 was read as KCNK9 inh inactive, KCNQ1 block 9*, hERG protect -16, KCNK3 inh inactive, Kir21 block -1.4, KCNQ1 pot inactive, KCNQ1 block val 136*, CHO Tl flux 0.47, KCNQ1 ephys val inactive, KCNQ2 spec 100%* and KCNQ1 KCNE1 spec 59%*.
Screening Cc1cccc(N2C(=O)c3cccc4c(N(C)CCO)ccc(c34)C2=O)c1 returned KCNK9 inh inactive, KCNQ1 block 7*, hERG protect -17, KCNK3 inh inactive, Kir21 block -5, KCNQ1 pot inactive, KCNQ1 block val 122*, CHO Tl flux 0.25*, KCNQ2 spec inactive and KCNQ1 KCNE1 spec inactive.
`Cc1sc2nc(CSc3nnc(Cc4cccs4)n3C3CCCCC3)[nH]c(=O)c2c1C` gave KCNK9 inh inactive, KCNQ1 block inactive, hERG protect -8, KCNK3 inh inactive, Kir21 block -0.92 and KCNQ1 pot inactive.
For Cc1cccc(-c2cc(C(=O)Nc3ccc4c(c3)OCCO4)c3ccccc3n2)c1 the results were KCNK9 inh inactive, KCNQ1 block 9*, hERG protect -10, KCNK3 inh inactive, Kir21 block 0.77, KCNQ1 pot inactive, KCNQ1 block val 78*, CHO Tl flux 0.39, KCNQ2 spec 116%* and KCNQ1 KCNE1 spec 93%*.
Screening CC(CCc1ccccc1)NC(=O)CCC1CCCC1 (stereo not drawn) returned KCNK9 inh inactive, KCNQ1 block inactive, hERG protect -1, KCNK3 inh inactive, Kir21 block -0.69 and KCNQ1 pot inactive.
For Cc1ccc(-c2ccc(C(=O)NCc3ccccc3)o2)c2ccccc12 the results were KCNK9 inh inactive, KCNQ1 block inactive, hERG protect -10, KCNK3 inh inactive, Kir21 block 0.21 and KCNQ1 pot inactive.
Screening CC1CCCN(CCCOc2ccc(Br)cc2Cl)C1 (stereo not drawn) returned KCNK9 inh inactive, KCNQ1 block inactive, hERG protect -19, KCNK3 inh inactive, Kir21 block -0.79 and KCNQ1 pot inactive.
Screening COC(=O)c1ccccc1N/C=C1\CCc2c(c(C)nn2-c2ccccn2)C1=O returned KCNK9 inh inactive, KCNQ1 block 6*, hERG protect -15, KCNK3 inh inactive, Kir21 block 2.3, KCNQ1 pot inactive, KCNQ1 block val 96*, CHO Tl flux 0.51, KCNQ1 ephys val inactive, KCNQ2 spec 97%* and KCNQ1 KCNE1 spec 141%*.
Screening Cc1cccnc1NC(=O)CCc1nnc2ccc(N3CCC4(CC3)OCCO4)nn12 returned KCNK9 inh inactive, KCNQ1 block inactive, hERG protect -7, KCNK3 inh inactive, Kir21 block -1.5 and KCNQ1 pot inactive.
CC(=O)Nc1ccc2oc(-c3ccccc3Br)nc2c1 was read as KCNK9 inh inactive, KCNQ1 block inactive, hERG protect -6, KCNK3 inh inactive, Kir21 block 0.13 and KCNQ1 pot inactive.
For Cc1ccc(CNC(=S)NC2CCC(C(C)(C)C)CC2)cc1 (stereo not drawn) the results were KCNK9 inh inactive, KCNQ1 block 13*, hERG protect -19, KCNK3 inh inactive, Kir21 block -2.6, KCNQ1 pot inactive, KCNQ1 block val 108*, CHO Tl flux 0.45, KCNQ1 ephys val inactive, KCNQ2 spec 84%* and KCNQ1 KCNE1 spec 80%*.
Screening CCCC(c1nnnn1Cc1ccc(OC)cc1)N1CCN(c2ccccc2)CC1 (stereo not drawn) returned KCNK9 inh inactive, KCNQ1 block inactive, hERG protect -2, KCNK3 inh inactive, Kir21 block 0.05 and KCNQ1 pot inactive.
`Cc1cccc(C)c1OCc1cc(C(=O)N2CCC(c3ccccc3)CC2)no1` gave KCNK9 inh inactive, KCNQ1 block 9*, hERG protect -10, KCNK3 inh inactive, Kir21 block -1.5, KCNQ1 pot inactive, KCNQ1 block val 119*, CHO Tl flux 0.4, KCNQ1 ephys val inactive, KCNQ2 spec 110%* and KCNQ1 KCNE1 spec 168%*.
Cc1ccc(C)c(S(=O)(=O)NCCCc2ccccc2)c1 was read as KCNK9 inh inactive, KCNQ1 block 7*, hERG protect -8, KCNK3 inh inactive, Kir21 block -0.39, KCNQ1 pot inactive, KCNQ1 block val 98*, CHO Tl flux 0.49, KCNQ1 ephys val inactive, KCNQ2 spec inactive and KCNQ1 KCNE1 spec inactive.
